Assay outcomes (PubChem)
LEDGF integ inh – blockers of LEDGF/p75-dependent integrase strand transfer – biochemical, TR-FRET, high throughput, primary screen. HIV-1 integrase (with human LEDGF/p75). TR-FRET IN-LEDGF/p75 DNA integration, Eu/Cy5. inhibition, % at 3.7 µM. hit rate 0.64% among 370,000. AID 743269, 2014;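 active = inhibition above the screen-wide mean plus 3 SD, cut at about 13% in these data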;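 note: signal is the Cy5 over europium emission ratio at 671 and 618 nm; 0% = plate median of compound wells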
UHRF1 binding – UHRF1 methylated DNA binding inhibitors, primary screen, counter-screen for MBD2 inhibitor project, biochemical, TR-FRET, human UHRF1, single concentration | UHRF1 binding to methylated oligo | hit rate 0.75% among 370,000 | AID 687016, 2013 | inhibition, % at 4.4 µM | E3 ubiquitin-protein ligase UHRF1 (Homo sapiens), Q96T88; in the data active = inhibition above about 21%;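 note: UHRF1 SRA domain binding a hemimethylated CpG hairpin DNA probe; 0% = median of test compound wells and 100% = reference inhibitor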
TDP2 inh – human TDP2 enzyme inhibitors, primary screen, biochemical, epi absorbance, recombinant enzyme; Tyrosyl-DNA phosphodiesterase 2 (Homo sapiens), O95551; T5PNP hydrolysis, p-nitrophenol absorbance 415 nm; inhibition, % at 12.8 µM; hit rate 0.34% among 370,000; AID 720702, 2013;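 active = inhibition above the mean of all tested compounds plus 3 SD, set per campaign, cut at about 25% in these data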;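 note: 0% = DMSO with enzyme and 100% = buffer with substrate but no TDP2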
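Evaluation: % inhibition relative to enzyme-containing and enzyme-free wells. Material: recombinant human TDP2. Benchmarks: enzyme-free and DMSO wells. Timing: enzyme reaction with compound for 2 h at 37 °C. Compound dosing: 12.8 µM only. Measured by: p-Nitrophenol epi absorbance. Reagent: T5PNP substrate at 5 mM, a TopII-DNA adduct mimic. Replication: single well per compound.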
MBD2 DNA inh – inhibitors of MBD2 binding to methylated DNA, primary screen, biochemical, TR-FRET, DNA-binding domain, human. Methyl-CpG-binding domain protein 2 (Homo sapiens), Q9UBB5. inhibition, % at 4.4 µM. MBD2 binding to methylated oligonucleotide. AID 686964, 2013. hit rate 0.31% among 370,000; in the data active = inhibition above about 13%
Target sequence (Q9UBB5 whole entry, looked up, the tested form may be a part): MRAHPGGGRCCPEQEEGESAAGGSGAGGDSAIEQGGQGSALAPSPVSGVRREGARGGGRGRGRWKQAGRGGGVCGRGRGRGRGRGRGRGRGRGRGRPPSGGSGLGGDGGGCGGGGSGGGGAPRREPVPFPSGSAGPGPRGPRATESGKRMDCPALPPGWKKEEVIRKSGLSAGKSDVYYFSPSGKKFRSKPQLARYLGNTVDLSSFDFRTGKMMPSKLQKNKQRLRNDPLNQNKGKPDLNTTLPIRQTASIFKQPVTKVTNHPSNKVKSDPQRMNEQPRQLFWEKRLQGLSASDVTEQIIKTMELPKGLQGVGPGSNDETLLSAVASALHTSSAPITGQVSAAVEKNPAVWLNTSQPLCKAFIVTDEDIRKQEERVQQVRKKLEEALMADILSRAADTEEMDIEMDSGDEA
* marks the source's active call; other numbers are inactive results. Most compounds without a hit are left out; they make up all but 1.6% or so of the library.

SMILES | LEDGF integ inh | UHRF1 binding | TDP2 inh | MBD2 DNA inh
O=C1NCCN(CC2CCN(CCc3ccc(Cl)c(Cl)c3)CC2)C1=O | 8.4 | 24.0* | 4.1 | 11.4
Nc1ccc2c(c1)C1(CCC2)NC(=O)NC1=O (configuration not stated) | 1.1 | 21.3* | -1.9 | 9.1
COc1ccc(/C=C/C(=O)O/N=C(\N)c2ccccn2)cc1OC | -1.4 | -4.5 | 1.0 | -7.1
COC(=O)C1=C(C)N(Cc2ccc(C(F)(F)F)cc2)C(=NCc2ccc3c(c2)OCO3)NC1c1cccc(Cl)c1 (configuration not stated) | -1.3 | -2.9 | -7.0 | 2.1
Cc1cc2ccccc2c(=O)[nH]1 | -2.9 | 3.2 | 14.3 | -0.2
O=C(NCc1cccnc1)c1cccs1 | 4.3 | 22.3* | 7.1 | 8.4
CC(=O)Nc1ccc(S(=O)(=O)Nc2nc3ccccc3nc2Nc2cccc(O)c2)cc1 | 1.2 | -2.0 | -3.0 | 1.3
CCOC(=O)C1CCN(C(=O)C(C)(C)NC(=O)Nc2ccc3c(c2)CCC3)CC1 | -1.9 | 3.4 | 3.0 | 4.1
CS(=O)(=O)N[C@@H]1C[C@@H]2O[C@H](CO)CC[C@@H]2O[C@@H]1CCc1ccc(-c2ccccc2F)cc1 | 3.3 | 0.3 | 5.2 | -1.1
C=C(C)CSc1nc2sc3c(c2c(=O)n1-c1ccccc1)CCN(C)C3 | 0.6 | -1.1 | 11.0 | -0.9
O=C(NCc1cccnc1)c1ccc(Cl)c(Cl)c1 | -1.4 | 36.9* | 12.5 | 5.4
Cc1ccc(NS(=O)(=O)c2ccc3c(c2)NC(=O)CCS3)c(Br)c1 | -0.9 | 29.1* | 3.5 | 1.4
CN(C(=O)COC(=O)c1cc([N+](=O)[O-])ccc1N1CCOCC1)C1CCCCC1 | 0.4 | -1.6 | 3.6 | -7.9
CN=c1sc2c(n1C)C(=O)c1ccccc1C2=O | 13.1 | 0.9 | 34.6* | -10.1
O=C(O)c1cccn2c(=O)c3ccccc3nc12 | -2.0 | 20.7* | -3.4 | 10.8
Clc1ccc(-n2c(SCc3cccc4ccccc34)nnc2-c2cccnc2)cc1 | 2.5 | 1.9 | 2.0 | -2.0
COc1ccc(CN2C(=O)[C@@](O)(c3cccn3C)c3cc(Br)ccc32)cc1 | 4.9 | 0.2 | -6.2 | -3.2
O=C1CCC[C@H]2C[C@H](NCc3ccc(Cl)cc3)CC[C@]23CCCN13 | 1.2 | 1.5 | -9.9 | 0.4
COc1cc(-c2nnc(SCc3cc(=O)oc4cc(O)c(O)cc34)o2)cc(OC)c1OC | 78.1* | 51.5* | 1.3 | 28.9*
COc1ccc(-n2c(Cn3c(=O)sc4ccccc43)nnc2SCC(=O)N2CCCCC2)cc1 | 0.8 | 1.0 | -4.6 | 4.3
O=C(OC12CCCN(C1)/C(=C/c1ccncc1)C2)c1cccc(F)c1 (configuration not stated) | -4.2 | -2.9 | 4.6 | -4.0
COc1ccc(C(=O)NCc2cccnc2)cc1C(=O)NCc1cccnc1 | -3.0 | -1.0 | 5.0 | 4.8
COCCCNC(=O)C[C@H]1C[C@@]2(C(=O)OC)C(=C[C@H](C(C)C)O[C@@H]2C2CC2)N(Cc2ccc(Cl)cc2Cl)C1=O | 6.7 | 5.1 | -12.3 | -1.1
O=C1NC(=O)C(CC(=O)N(Cc2cccs2)C2(C(=O)NC3CCCC3)CCCCC2)N1 (configuration not stated) | 2.6 | 23.5* | -0.5 | 4.8
Cc1cccc(Cn2cc(COC(=O)N3CCCC3)nn2)c1 | -1.5 | 2.0 | 0.2 | 2.3
C[C@H](O)[C@@H]1C(=O)N2CCc3c([nH]c4c(-c5ccc6c(c5)OCO6)cccc34)[C@@H]2C[C@@H]1N(C)C(=O)OCc1ccccc1 | -0.5 | -3.0 | 4.0 | -4.0
CC(C)CCN(C)C1CCN(C(=O)Nc2ccc(Cl)cc2)CC1 | 0.4 | -0.1 | 6.1 | 0.2
O=S(=O)(c1ccc(Br)cc1)N1CCCN(Cc2cccc(F)c2)CC1 | 0.3 | 62.3* | -2.0 | -3.2
CCOC(=O)c1c(C)[nH]c(C)c1C(=O)CSc1nc2ccccc2c(=O)n1-c1ccccc1C | 3.2 | 20.7* | 8.3 | 11.3
CN(C)C(=O)[C@H]1C[C@H]1[C@@H](O)[C@H](CO)NC(=O)[C@H](Cc1ccccc1)NC(=O)OC(C)(C)C | 10.6 | 28.1* | 14.3 | 11.7
